Results: paper PMC2843942 (Journal of the American Chemical Society, 2010)
Where two headings read alike, the source gives them in different places. Each block holds one compound with its values, some of them ahead of it.

What was measured:
GST-LSD1 [1] = biological target: T1, GST-LSD1 (Homo sapiens, UniProt O60341); details: cited from earlier work; for inactivation of LSD1: result in words
GST-LSD1 [2] = biological target: T1, GST-LSD1; experiment: peroxidase-coupled assay; type: biochemical; details: for k(inact): 185 nM GST-LSD1, Kitz-Wilson analysis; for KI (inactivation): 185 nM GST-LSD1, 240 µM substrate, extrapolated to zero substrate, Kitz-Wilson; for time-dependent inactivation of LSD1: result in words
GST-LSD1 [3] = biological target: T1, GST-LSD1; details: 500 µM phenelzine, 30 min preincubation, 10 µM substrate
[4] = tested on: TSHalpha luciferase reporter in α-23 cells derived from GH3 cells; details: 10 µM phenelzine, 24 hours, with or without 0.1 µM T3
[5] = tested on: methylation of Lys-4 of histone H3 in α-23 cells; details: 10 µM phenelzine, one hour, ChIP
GST-LSD1 (aa 171-852) [6] = biological target: GST-LSD1 (aa 171-852) (UniProt O60341); experiment: enzyme inactivation kinetics
GST-LSD1 [7] = biological target: T1, GST-LSD1; experiment: Amplex Red horseradish peroxidase coupled assay detecting H2O2; type: biochemical
Outline: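 Human GST-LSD1 (aa 171–852) from E. coli, at 25 nM, in 50 mM HEPES pH 7.5 with 0.1 mM Amplex Red and 0.76 µM horseradish peroxidase. Dimethyl-Lys-4 H3-21 substrate started 150 µL reactions, aerobic, at 25 °C. For inactivation, test compound and substrate (600 µM final) were added together. H2O2 was followed at 571 nm (ε 52,000 M−1 cm−1) from initial velocities.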

GST-LSD1 (aa 171-852) [8] = biological target: GST-LSD1 (aa 171-852) (UniProt O60341); experiment: enzyme inhibition kinetics
[9] = 25 nM LSD1, 600 µM substrate, Amplex Red

Compound: C#CCN(C)Cc1ccccc1 [pargyline, reference compound]
inactivation of LSD1 (GST-LSD1 [1]): failed in subsequent studies to appreciably inactivate LSD1

k(inact) (GST-LSD1 [2]): 0.955 ± 0.085 min⁻¹
demethylation of H3-21 dimethyl-Lys substrate peptide by treated LSD1 (GST-LSD1 [3]): unable to induce loss of a methyl group
Compound: NNCCc1ccccc1 [phenelzine, phenethylhydrazine]
luciferase activity of TSHalpha reporter [4]: increases luciferase activity both in the absence and presence of T3
mono and dimethylation of Lys-4 H3 at TSHalpha reporter region [5]: enhanced
trimethylation level of Lys-4 H3 at TSHalpha reporter region [5]: unaffected

Ki(inact) (GST-LSD1 (aa 171-852) [6]): 955 nM
Compound: cis-3-chloroallyl-Lys-4 H3-21 (3) (from UniProt P68431 2-22) (peptide)

kinact/Ki(inact) fold difference from peptide 2 (GST-LSD1 [2]): ≤ 5 fold
KI (inactivation) (GST-LSD1 [2]): 955 ± 150 nM
k(inact) (GST-LSD1 [2]): 0.545 ± 0.038 min⁻¹
Compound: cis-3-chloroallyl-Lys-4 H3-21 [compound 3]
time-dependent inactivation of LSD1 (GST-LSD1 [2]): time- and concentration-dependent inactivation

kcat (GST-LSD1 [2]; GST-LSD1 with this substrate, 185 nM enzyme): 0.075 ± 0.0017 s⁻¹
Km (GST-LSD1 [2]; substrate of GST-LSD1, 185 nM enzyme, pH 7.5, 25 °C): 21 ± 2 µM
kcat (GST-LSD1 [7]; GST-LSD1 with this substrate, 25 nM enzyme, Amplex Red): 0.0583 ± 0.0033 s⁻¹
Km (GST-LSD1 [7]; substrate of GST-LSD1, 25 nM enzyme, Amplex Red): 20 ± 3 µM
Compound: dimethyl-Lys-4 H3-21 [reference compound]

Ki (GST-LSD1 (aa 171-852) [8]): 6110 nM
Compound: endo-cyclopropyl-Lys-4 H3-21 (7) (from UniProt P68431 2-22) (peptide)

Ki (GST-LSD1 (aa 171-852) [8]): 24200 nM
Compound: endo-dimethylcyclopropyl-Lys-4 H3-21 (8) (from UniProt P68431 2-22) (peptide)

Compound: exo-cyclopropyl-Lys-4 H3-21 [compound 6]
inactivation of LSD1 (GST-LSD1 [1]): did not inactivate LSD1
Ki (GST-LSD1 [1]; reversible inhibitor, estimated, obtained previously): 2700 ± 740 nM

Ki(inact) (GST-LSD1 (aa 171-852) [6]): 4.35 nM
Compound: hydrazino-Lys-4 H3-21 (18) (from UniProt P68431 2-22) (peptide)

Compound: hydrazino-Lys-4 H3-21 [compound 18]
time-dependent inactivation of LSD1 (GST-LSD1 [2]): highly potent time-dependent inhibitor
fold more efficient in inhibiting demethylation than propargylamine-H3 derivatives (GST-LSD1 [7]): more than 20 fold
KI (inactivation) (GST-LSD1 [7]; [9]): 4.35 ± 0.86 nM
k(inact) (GST-LSD1 [7]; [9]): 0.247 ± 0.018 min⁻¹
fold more potent than 2 as LSD1 inactivator (GST-LSD1 [7]; versus N-methylpropargylamine peptide 2): approximately 25 fold

Compound: propargyl-Lys-4 H3-21 [compound 1]
KI (inactivation) (GST-LSD1 [1]; obtained previously): 775 ± 160 nM
k(inact) (GST-LSD1 [1]; obtained previously): 0.304 ± 0.033 min⁻¹

Ki(inact) (GST-LSD1 (aa 171-852) [6]): 763 nM
Compound: trans-3-chloroallyl-Lys-4 H3-21 (4) (from UniProt P68431 2-22) (peptide)

KI (inactivation) (GST-LSD1 [2]): 763 ± 120 nM
k(inact) (GST-LSD1 [2]): 0.128 ± 0.0087 min⁻¹
Compound: trans-3-chloroallyl-Lys-4 H3-21 [compound 4]
time-dependent inactivation of LSD1 (GST-LSD1 [2]): time- and concentration-dependent inactivation
